Test results reported in ChEMBL document CHEMBL1121839, “Synthesis of spiro[isobenzofuran-1(3H),4'-piperidines] as potential central nervous system agents. 6. Synthesis, 13C NMR, and biological evaluation of cis- and trans-4-amino-3'-arylspiro[cyclohexane-1,1'(3'H)-isobenzofuran] derivatives” (1981).

Legend:
Type in all cases: functional
Rattus norvegicus [1] = assay: Percent potentiation of L-5-hydroxytryptophan-induced seizures (head-twitching) at 10 mg/kg i.p. in rats; details: route intraperitoneal
Procedure, shortened: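 Male Wistar rats, groups of six, got pargyline HCl 75 mg/kg s.c. 4 h before testing and test drug i.p. (10 mL/kg) 30 min before. L-5-hydroxytryptophan 1 mg/kg i.p. in distilled water was then given. Rats were observed 5 min later for head motion and coarse tremors; continuous forelimb clonus counted as potentiation, normalized as percent versus vehicle control.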

Mus musculus = assay: Inhibition of tetrabenazine-induced ptosis in mice following i.p. administration.; details: ip
Procedure, shortened: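 Male CD-1 mice, groups of five, received compound i.p.; tetrabenazine methanesulfonate 40 mg/kg i.p. followed 30 min later. After another 30 min, mice were housed singly and ptosis was scored (eyes closed 2, half open 1, open 0). ED50 and 95% confidence intervals came from linear regression of ptosis scores.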

Rattus norvegicus [2] = assay: Effective concentration required for potentiation of L-5-hydroxytryptophan-induced seizures (head-twitching) in rats (administered intraperitoneally); details: ip
Procedure, shortened: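 Male Wistar rats, groups of six, pretreated with pargyline HCl 75 mg/kg sc 4 h before testing. Test drug given ip (10 mL/kg) 30 min before testing, then L-5-hydroxytryptophan 1 mg/kg ip in distilled water. Head motion and coarse tremors were scored 5 min later, with continuous forelimb clonus counted as potentiation. Results are expressed as normalized percent potentiation versus vehicle control.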

| SMILES | Potentiation (Rattus norvegicus [1]) | ED50 (Mus musculus) | ED50 (Rattus norvegicus [2]) |
| --- | --- | --- | --- |
| CN[C@H]1CC[C@]2(CC1)OC(c1ccc(Cl)cc1)c1ccccc12 (stereo not given in full) | 0% | > 20 mg/kg |  |
| CN(C)[C@H]1CC[C@@]2(CC1)OC(c1ccccc1)c1ccccc12 (stereo not given in full) | 0% | > 20 mg/kg |  |
| CN(C)[C@H]1CC[C@]2(CC1)OC(c1ccc(Cl)cc1)c1ccccc12 (stereo not given in full) | 0% | > 20 mg/kg |  |
| CN[C@H]1CC[C@]2(CC1)OC(c1ccccc1)c1ccccc12 (stereo not given in full) | 0% | 2 mg/kg |  |
| CN(C)[C@H]1CC[C@]2(CC1)OC(c1ccccc1)c1ccccc12 (stereo not given in full) | 50% | 3.7 mg/kg |  |
| CN[C@H]1CC[C@]2(CC1)OC(c1ccc(F)cc1)c1ccccc12 (stereo not given in full) | 0% | 20 mg/kg |  |
| CNCCCN1c2ccccc2CCc2ccccc21 [DESIPRAMINE] |  | 0.3 mg/kg |  |
| CN[C@H]1CC[C@@]2(CC1)OC(c1ccccc1)c1ccccc12 (stereo not given in full) | 50% | > 20 mg/kg |  |
| CN(C)[C@H]1CC[C@]2(CC1)OC(C)(c1ccccc1)c1ccccc12 (stereo not given in full) | 0% | > 20 mg/kg |  |
| CCC1(c2ccccc2)O[C@]2(CC[C@@H](N(C)C)CC2)c2ccccc21 (stereo not given in full) | 0% | > 20 mg/kg |  |
| CCCC1(c2ccccc2)O[C@]2(CC[C@@H](N(C)C)CC2)c2ccccc21 (stereo not given in full) | 0% | > 20 mg/kg |  |
| Cc1ccccc1C1O[C@]2(CC[C@@H](N(C)C)CC2)c2ccccc21 (stereo not given in full) | 0% | > 20 mg/kg |  |
| CN(C)CCC=C1c2ccccc2CCc2ccccc21 [AMITRIPTYLINE] |  | 1.5 mg/kg | 7.1 mg/kg |
| CN(C)[C@H]1CC[C@]2(CC1)OCc1ccccc12 | 0% | > 20 mg/kg |  |
| CC1O[C@]2(CC[C@@H](N(C)C)CC2)c2ccccc21 (stereo not given in full) | 0% | 20 mg/kg |  |
| CN(C)[C@H]1CC[C@]2(CC1)OC(c1ccc(F)cc1)c1ccccc12 (stereo not given in full) | 50% | 8.4 mg/kg |  |
| CN[C@H]1CC[C@]2(CC1)OC(c1ccccc1C)c1ccccc12 (stereo not given in full) | 50% | > 20 mg/kg |  |
| Cc1ccc(C2O[C@]3(CC[C@@H](N(C)C)CC3)c3ccccc32)cc1 (stereo not given in full) | 33% | > 20 mg/kg |  |
